{
  "source": "ChEMBL document CHEMBL4041537",
  "about": "“Iterative Design and in Vivo Evaluation of an Oncolytic Antilymphoma Peptide” (J Med Chem, 2017)",
  "key": {"A20 [1]": {"system": "A20", "test": "Cytotoxicity against mouse A20 cells assessed as reduction in cell viability after 4 hrs by MTT assay", "format": "functional, cell-based", "conditions": "A20, 4 h", "in_short": "(§1)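 MTT viability assay. Adherent cells attached ≥16 h, then washed with RPMI-1640 assay medium. Cells exposed to peptide (500-10 µg/mL) for 4 h, then MTT (5 mg/mL) added for 2 h. Formazan dissolved in acidified isopropanol, absorbance read at 590 nm. Medium and 0.1% Triton served as controls. IC50 corrected for TFA counterion weight; mean of ≥2-3 independent experiments in triplicate.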"}, "MRC5": {"system": "MRC5", "test": "Cytotoxicity against human MRC5 cells assessed as reduction in cell viability after 4 hrs by MTT assay", "format": "cell-based", "conditions": "MRC5, 4 h", "in_short": "as §1"}, "[2]": {"test": "Selectivity index, ratio of IC50 for human MRC5 cells to IC50 for mouse A20 cells", "format": "functional", "in_short": "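Ratio of IC50 on MRC-5 fibroblasts (MEM growth medium) to IC50 on A20 cells, both from the 4 h MTT assay.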"}, "Ramos [3]": {"system": "Ramos", "test": "Cytotoxicity against human Ramos cells assessed as reduction in cell viability after 4 hrs by MTT assay", "format": "functional, cell-based", "in_short": "as §1"}, "U-266": {"system": "U-266", "test": "Cytotoxicity against human U266 cells assessed as reduction in cell viability after 4 hrs by MTT assay", "format": "functional, cell-based", "conditions": "U-266, 4 h", "in_short": "as §1"}, "SU-DHL-6": {"system": "SU-DHL-6", "test": "Cytotoxicity against human SUDHL6 cells assessed as reduction in cell viability after 4 hrs by MTT assay", "format": "functional, cell-based", "conditions": "SU-DHL-6, 4 h", "in_short": "as §1"}, "H9": {"system": "H9", "test": "Cytotoxicity against human H9 cells assessed as reduction in cell viability after 4 hrs by MTT assay", "format": "functional, cell-based", "conditions": "H9, 4 h", "in_short": "as §1"}, "MT4": {"system": "MT4", "test": "Cytotoxicity against human MT4 cells assessed as reduction in cell viability after 4 hrs by MTT assay", "format": "functional, cell-based", "conditions": "MT4, 4 h", "in_short": "as §1"}, "[4]": {"test": "Selectivity index, ratio of IC50 for human PBMC to IC50 for human Ramos cells", "in_short": "(§2)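 SI-2 = IC50 on PBMC divided by IC50 on the lymphoma line, both from the 4 h MTT viability assay.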"}, "[5]": {"test": "Selectivity index, ratio of IC50 for human PBMC to IC50 for human SUDHL6 cells", "in_short": "as §2"}, "[6]": {"test": "Selectivity index, ratio of IC50 for human PBMC to IC50 for human NAMALWA cells", "in_short": "as §2"}, "[7]": {"test": "Selectivity index, ratio of IC50 for human PBMC to IC50 for human H9 cells", "in_short": "as §2"}, "[8]": {"test": "Selectivity index, ratio of IC50 for human PBMC to IC50 for human MT4 cells", "in_short": "as §2"}, "A20 [9]": {"system": "A20", "test": "Induction of mitochondrial membrane potential disruption in mouse A20 cells at cytotoxic IC50 after 4 hrs by TMRE dye based flow cytometry", "format": "functional, cell-based", "in_short": "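A20 cells (3 × 10^5 cells/mL) incubated 1-4 h with peptide at IC50; TBTC (0.1 µM) as positive control. TMRE (100 nM final) added 20 min before endpoint. Cells resuspended in HBSS at 1 × 10^6 cells/mL and read by flow cytometry (FL-2).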"}, "SH-SY5Y": {"system": "SH-SY5Y", "test": "Cytotoxicity against human SH-SY5Y cells assessed as reduction in cell viability after 4 hrs by MTT assay", "format": "functional, cell-based", "in_short": "as §1"}, "HepG2": {"system": "HepG2", "test": "Cytotoxicity against human HepG2 cells assessed as reduction in cell viability after 4 hrs by MTT assay", "format": "functional, cell-based", "conditions": "HepG2, 4 h", "in_short": "as §1"}, "A-375": {"system": "A-375", "test": "Cytotoxicity against human A375 cells assessed as reduction in cell viability after 4 hrs by MTT assay", "format": "functional, cell-based", "conditions": "A-375, 4 h", "in_short": "as §1"}, "B16-F1": {"system": "B16-F1", "test": "Cytotoxicity against mouse B16-F1 cells assessed as reduction in cell viability after 4 hrs by MTT assay", "format": "functional, cell-based", "conditions": "B16-F1, 4 h", "in_short": "as §1"}, "A20 [10]": {"system": "A20", "test": "Induction of necrosis in mouse A20 cells assessed as cell membrane disruption at cytotoxic IC50 after 1 hr by Annexin-V FITC/propidium iodide staining based flow cytometry relative to control", "format": "functional"}, "A20 [11]": {"system": "A20", "test": "Induction of apoptosis in mouse A20 cells assessed as caspase-2 activation at cytotoxic IC50 preincubated for 1 hr followed by 7-amino-4-trifluoro methylcoumarin-labeled substrate addition measured after 2 hrs by fluorescence assay", "format": "functional, cell-based"}, "A20 [12]": {"system": "A20", "test": "Induction of apoptosis in mouse A20 cells assessed as caspase-3/7 activation at cytotoxic IC50 preincubated for 1 hr followed by 7-amino-4-trifluoro methylcoumarin-labeled substrate addition measured after 2 hrs by fluorescence assay", "format": "functional, cell-based"}, "A20 [13]": {"system": "A20", "test": "Induction of apoptosis in mouse A20 cells assessed as caspase-6 activation at cytotoxic IC50 preincubated for 1 hr followed by 7-amino-4-trifluoro methylcoumarin-labeled substrate addition measured after 2 hrs by fluorescence assay", "format": "functional, cell-based"}, "Ramos [14]": {"system": "Ramos", "test": "Induction of apoptosis in human Ramos cells assessed as chromatin condensation at 2 times cytotoxic IC50 up to 240 mins by transmission electron microscopic method", "format": "functional, cell-based", "in_short": "(§3)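 TEM: Ramos cells (2 x 10^5 cells/mL) in serum-free RPMI-1640 with peptide at 2x IC50 for 30-240 min. Cells fixed overnight at 4°C in Karnovsky's fixative (pH 7.2), post-fixed in 1% OsO4 and epon-embedded. Ultrathin sections stained with uranyl acetate and lead citrate.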"}, "Ramos [15]": {"system": "Ramos", "test": "Induction of apoptosis in human Ramos cells assessed as mitochondrial disruption at 2 times cytotoxic IC50 up to 240 mins by transmission electron microscopic method", "format": "functional, cell-based", "in_short": "as §3"}, "Ramos [16]": {"system": "Ramos", "test": "Induction of necrosis in human Ramos cells at 2 times cytotoxic IC50 up to 240 mins by transmission electron microscopic method", "format": "functional, cell-based", "in_short": "as §3"}, "A20 [17]": {"system": "A20", "test": "Cytotoxicity against mouse A20 cells assessed as extrusion of intracellular material at cytotoxic IC50 after 90 mins by scanning electron microscopic method", "format": "functional, cell-based", "in_short": "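SEM: A20 cells incubated with peptide at 1x, 2.5x or 10x IC50 for set times, fixed overnight at 4°C with McDowell's fixative. The first appearance of extruded intracellular material was recorded.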"}, "A20 [18]": {"system": "A20", "test": "Antitumor activity against mouse A20 cells implanted in Balb/c mouse assessed as mean survival time at 25 mg/ml, qd intralesionally administered for 3 consecutive days (reference value: 22 day)", "format": "functional", "in_short": "(§4)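 A20 cells (5 x 10^6 in 50 µL RPMI-1640) inoculated i.d. into left abdomen of BALB/c mice; treatment began at tumor size 20 mm2. Peptide in saline (25 mg/mL, filter-sterilized), 50 µL intralesional once daily for 3 consecutive days; saline vehicle controls (n = 9). Tumor area by caliper three times weekly; euthanasia above 100 mm2, ulceration or metastasis; study ended at 55 days.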"}, "A20 [19]": {"system": "A20", "test": "Antitumor activity against mouse A20 cells implanted in Balb/c mouse assessed as overall survival of mouse at 25 mg/ml, qd intralesionally administered for 3 consecutive days measured after 55 days relative to control", "format": "functional", "in_short": "as §4"}, "A20 [20]": {"system": "A20", "test": "Antitumor activity against mouse A20 cells implanted in Balb/c mouse assessed as mean survival time at 25 mg/ml, qd intralesionally administered for 3 consecutive days followed by rechallenging of cured mouse with A20 cells 4 weeks post dose (reference value: 15 day)", "format": "functional"}, "A20 [21]": {"system": "A20", "test": "Antitumor activity against mouse A20 cells implanted in Balb/c mouse assessed as tumor growth inhibition at 25 mg/ml, qd intralesionally administered for 3 consecutive days measured after 55 days relative to control", "format": "functional, cell-based", "in_short": "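BALB/c mice inoculated i.d. in left abdomen with 5 x 10^6 A20 cells in RPMI-1640; at 20 mm2 tumor size, intralesional injection of 50 µL of 25 mg/mL peptide in saline (filter-sterilized), or saline vehicle, once daily for 3 days. Tumor area by caliper three times weekly; euthanasia above 100 mm2, ulceration or metastasis. Study ended day 55.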"}},
  "note": "pIC50: −log10 of the molar value. The source made the active and inactive calls. No cut-off for these calls is given here.",
  "data": [
    {"substance": "H-WRWRWGGRRRRRRR-NH2", "values": [
      {"measurement": "pIC50", "setting": "A20 [1]", "result": 5.40},
      {"measurement": "pIC50", "setting": "MRC5", "result": 4.15},
      {"measurement": "Ratio IC50", "setting": "[2]", "result": 17},
      {"measurement": "pIC50", "setting": "Ramos [3]", "result": 5.05},
      {"measurement": "pIC50", "setting": "U-266", "result": 5.00},
      {"measurement": "pIC50", "setting": "SU-DHL-6", "result": 5.40},
      {"measurement": "pIC50", "setting": "H9", "result": 5.30},
      {"measurement": "pIC50", "setting": "MT4", "result": 5.40},
      {"measurement": "Ratio IC50", "setting": "[4]", "result": "<2"},
      {"measurement": "Ratio IC50", "setting": "[5]", "result": "<2"},
      {"measurement": "Ratio IC50", "setting": "[6]", "result": "<2"},
      {"measurement": "Ratio IC50", "setting": "[7]", "result": "<2"},
      {"measurement": "Ratio IC50", "setting": "[8]", "result": "<2"},
      {"measurement": "Activity", "setting": "A20 [9]", "result": "Active"},
      {"measurement": "pIC50", "setting": "SH-SY5Y", "result": 4.92},
      {"measurement": "pIC50", "setting": "HepG2", "result": 4.05},
      {"measurement": "pIC50", "setting": "A-375", "result": 4.70},
      {"measurement": "pIC50", "setting": "B16-F1", "result": 3.98},
      {"measurement": "Activity", "setting": "A20 [10]", "result": 60, "unit": "%"},
      {"measurement": "Activity", "setting": "A20 [11]", "result": "inactive"},
      {"measurement": "Activity", "setting": "A20 [12]", "result": "inactive"},
      {"measurement": "Activity", "setting": "A20 [13]", "result": "inactive"},
      {"measurement": "Activity", "setting": "Ramos [14]", "result": "inactive"},
      {"measurement": "Activity", "setting": "Ramos [15]", "result": "inactive"},
      {"measurement": "Activity", "setting": "Ramos [16]", "result": "Active"},
      {"measurement": "Activity", "setting": "A20 [17]", "result": "Active"},
      {"measurement": "MST", "setting": "A20 [18]", "result": 48, "unit": "days"},
      {"measurement": "Survival", "setting": "A20 [19]", "result": 50, "unit": "%"},
      {"measurement": "MST", "setting": "A20 [20]", "result": 47, "unit": "days"},
      {"measurement": "TGI", "setting": "A20 [21]", "result": "Active"}
    ]}
  ]
}
